Experimental data from PMC11378895 (Asian Journal of Pharmaceutical Sciences, 2024).
Where no end group is shown, it is not given here.

What was measured:
[1] = target: T1, LRG1 (Homo sapiens, UniProt P02750); experiment: LRG1 degradation in HK-2 cells; assay type: cell-based; conditions: various concentrations, Western blot (Fig. S9)
T1 sequence (P02750 36-347): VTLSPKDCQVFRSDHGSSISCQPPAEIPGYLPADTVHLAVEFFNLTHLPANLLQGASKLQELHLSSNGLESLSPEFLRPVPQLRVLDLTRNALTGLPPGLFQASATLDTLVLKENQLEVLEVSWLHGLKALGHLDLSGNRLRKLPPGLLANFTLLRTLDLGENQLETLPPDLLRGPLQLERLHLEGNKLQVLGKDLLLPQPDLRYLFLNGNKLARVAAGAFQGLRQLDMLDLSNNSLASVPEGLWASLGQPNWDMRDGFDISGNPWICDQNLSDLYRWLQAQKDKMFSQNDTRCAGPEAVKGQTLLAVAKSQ
Summary of the method: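 HK-2 cells were seeded at 3 × 10^5 cells per well. After adherence, they were serum-starved 6 h, then treated with test compound at varying concentrations for 12 h. Harvested protein went to Western blot, with LRG1 normalised to GAPDH as internal control.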

[2] = system: HK-2 cells; experiment: Cellular uptake by flow cytometry and confocal microscopy; assay type: cell-based, human; conditions: 10 µM, 1-h and 4-h incubation, flow cytometry, n = 3
Summary of the method: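 HK-2 cells in DMEM with 10% FBS at 37 °C and 5% CO2, seeded at 3 × 10^5 cells per well. After adherence, they got medium with 10 µM Cy5-labelled test peptide or control peptide, some with TGF-β, for 1 h or 4 h. Flow cytometry quantified uptake (n = 3). For confocal imaging, the same treatment was followed by fixation and Hoechst 33342 nuclear stain.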

Molecule	LRG1 degradation by the constituents (control degradation experiments) [1]	uptake by HK-2 cells compared with control peptide [2]
Nc1cccc2c1CN(C1CCC(=O)NC1=O)C2=O (centres unmarked) [lenalidomide, Lenalidomide]	none of these treatments led to LRG1 degradation	–
ET-Cy5: ET peptide labeled with cyanine dye Cy5 (ESYSAKHRIMLT; also: Cy5 label, position not given here)	–	markedly enhanced than MP-Cy5
